Laboratory results reported in ChEMBL document CHEMBL4342471, “Discovery of Thieno[2,3-d]pyrimidine-Based Hydroxamic Acid Derivatives as Bromodomain-Containing Protein 4/Histone Deacetylase Dual Inhibitors Induce Autophagic Cell Death in Colorectal Carcinoma Cells” (J Med Chem, 2020).
pIC50: −log10 of the molar value. Calls of active or inactive are those of the source. The rule behind the calls is not given here.

Key:
[1] = Toxicity in BALB/cAnNCrl mouse xenografted with human HCT116 cells assessed as effect on liver morphological changes at 15 to 30 mg/kg, po administered on day 1 to day 19 measured on day 19 by hematoxylin and eosin staining based assay; format: organism-based; conditions: in vivo
In short: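 HCT-116 xenograft mice dosed orally at 15 or 30 mg/kg for 19 days, saline as vehicle control; body weights tracked, and main organs sectioned and H&E-stained at study end.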

[2] = organism: Homo sapiens; test: Inhibition of BRD4/HDAC in human HCT116 cells assessed as increase in PARP cleavage at 0.2 to 0.5 uM measured after 24 hrs by Western blot analysis; format: cell-based
[3] = test system: Mus musculus; test: Induction of autophagy in BALB/cAnNCrl mouse xenografted with human HCT116 cells assessed as increase in LC3-II level in tumor tissue at 15 to 30 mg/kg, po administered on day 1 to day 19 measured on day 19 by immunohistochemical analysis; format: functional, organism-based
In short: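 HCT-116 xenograft mice were dosed orally at 15 or 30 mg/kg, or 30 mg/kg for reference agents, for 19 days, with vehicle or saline controls. Tumor sections were stained for Ki-67, c-Myc, Ac-H3, BRD4, LC3-II, LIFR and p-STAT3 by immunohistochemistry, and TUNEL staining was used as the apoptosis marker.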

[4] = test system: NCM460; test: Cytotoxicity against human NCM460 cells; format: cell-based
In short: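 Antiproliferative IC50 values were measured by MTT assay across a panel of colorectal carcinoma cell lines and normal colorectal epithelial cells.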

[5] = biological target: Histone deacetylase 8 (Homo sapiens, UniProt Q9BY41); test: Inhibition of HDAC8 (unknown origin) using biotinylated histone H3 KAc peptide (1 to 21 residues) as substrate by HTRF assay
[6] = biological target: Bromodomain-containing protein 4 (Homo sapiens, UniProt O60885); test: Inhibition of BRD4 in human HCT116 cells transfected with ATG5 siRNA assessed as induction of autophagy by measuring LC3 cleavage at 0.5 uM by Western blot analysis; format: cell-based
In short: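 HCT-116 cells first transfected with ATG5 siRNA or scramble siRNA; after silencing, exposed to 0.5 µM test agent or normal saline, then ATG5, AMPKα, p-AMPKα, p62 and LC3 protein assessed by western blot.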

[7] = Tmax in Sprague-Dawley rat at 30 mg/kg, iv administered as bolus dose measured up to 1440 mins by UPLC-QTOF/MS analysis; format: ADME, organism-based; conditions: in vivo
[8] = test system: HCT-116; test: Induction of apoptosis in human HCT116 cells assessed as necrotic cells at 0.5 uM by Annexin-V FITC/propidium iodide staining-based flow cytometry (reference value: 0.304 %); format: functional
[9] = biological target: Histone deacetylase 1 (Homo sapiens, UniProt Q13547); test: Inhibition of HDAC1 (unknown origin) using biotinylated histone H3 KAc peptide (1 to 21 residues) as substrate by HTRF assay
[10] = biological target: Histone deacetylase 5 (Homo sapiens, UniProt Q9UQL6); test: Inhibition of HDAC5 (unknown origin) using biotinylated histone H3 KAc peptide (1 to 21 residues) as substrate by HTRF assay
[11] = Half life in Sprague-Dawley rat at 30 mg/kg, iv administered as bolus dose measured up to 1440 mins by UPLC-QTOF/MS analysis; format: ADME, organism-based; conditions: in vivo
[12] = organism: Homo sapiens; test: Inhibition of BRD4/HDAC in human HCT116 cells assessed as increase in IL6 mRNA level at 0.5 uM after 24 hrs by RT-PCR analysis; format: cell-based
In short: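 HCT-116 cells incubated 24 h with test agent (0.5 µM, 2.0 µM or 10 µM depending on compound); IL6, OSM, LIF and CTF1 mRNA levels then quantified.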

Chain of Histone deacetylase 5 (Q9UQL6 whole entry, the tested form may be a part): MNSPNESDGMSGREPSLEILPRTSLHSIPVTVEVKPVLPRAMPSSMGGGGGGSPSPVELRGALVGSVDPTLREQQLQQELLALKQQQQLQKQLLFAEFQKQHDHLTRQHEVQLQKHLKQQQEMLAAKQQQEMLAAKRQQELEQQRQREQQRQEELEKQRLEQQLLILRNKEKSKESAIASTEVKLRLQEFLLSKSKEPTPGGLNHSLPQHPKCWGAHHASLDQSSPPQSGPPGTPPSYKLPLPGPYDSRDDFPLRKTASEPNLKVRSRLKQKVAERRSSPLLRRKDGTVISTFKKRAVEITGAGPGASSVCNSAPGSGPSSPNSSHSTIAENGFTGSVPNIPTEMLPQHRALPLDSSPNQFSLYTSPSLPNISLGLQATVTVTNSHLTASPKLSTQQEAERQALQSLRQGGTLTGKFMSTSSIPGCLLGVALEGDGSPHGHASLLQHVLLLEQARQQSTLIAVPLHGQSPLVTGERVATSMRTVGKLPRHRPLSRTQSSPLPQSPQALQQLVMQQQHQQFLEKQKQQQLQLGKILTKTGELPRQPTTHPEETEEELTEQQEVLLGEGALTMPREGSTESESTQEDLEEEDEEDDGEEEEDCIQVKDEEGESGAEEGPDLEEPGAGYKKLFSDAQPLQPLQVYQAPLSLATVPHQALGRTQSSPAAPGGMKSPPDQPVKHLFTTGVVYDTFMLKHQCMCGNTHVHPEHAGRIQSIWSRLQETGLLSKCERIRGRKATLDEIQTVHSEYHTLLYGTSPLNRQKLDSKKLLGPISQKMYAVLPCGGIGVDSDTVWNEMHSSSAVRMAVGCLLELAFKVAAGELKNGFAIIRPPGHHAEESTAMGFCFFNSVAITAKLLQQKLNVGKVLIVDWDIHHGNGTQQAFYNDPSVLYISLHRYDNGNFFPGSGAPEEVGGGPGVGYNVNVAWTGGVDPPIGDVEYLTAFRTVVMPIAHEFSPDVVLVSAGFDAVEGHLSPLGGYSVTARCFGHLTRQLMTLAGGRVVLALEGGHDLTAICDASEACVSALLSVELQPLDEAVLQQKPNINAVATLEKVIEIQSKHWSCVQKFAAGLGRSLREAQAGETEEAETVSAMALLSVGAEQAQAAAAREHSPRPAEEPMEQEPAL
Chain of Histone deacetylase 8 (Q9BY41 whole entry, the tested form may be a part): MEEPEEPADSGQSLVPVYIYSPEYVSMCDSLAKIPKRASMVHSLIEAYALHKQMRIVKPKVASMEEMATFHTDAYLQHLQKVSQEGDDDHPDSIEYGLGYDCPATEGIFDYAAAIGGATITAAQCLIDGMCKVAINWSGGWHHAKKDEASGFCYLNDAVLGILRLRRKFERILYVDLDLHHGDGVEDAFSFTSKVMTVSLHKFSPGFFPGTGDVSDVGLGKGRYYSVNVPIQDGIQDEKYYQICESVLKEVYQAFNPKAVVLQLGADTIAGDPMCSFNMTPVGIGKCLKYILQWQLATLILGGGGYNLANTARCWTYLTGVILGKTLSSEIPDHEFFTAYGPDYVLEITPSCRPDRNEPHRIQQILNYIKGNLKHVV
Chain of Histone deacetylase 1 (Q13547 whole entry, the tested form may be a part): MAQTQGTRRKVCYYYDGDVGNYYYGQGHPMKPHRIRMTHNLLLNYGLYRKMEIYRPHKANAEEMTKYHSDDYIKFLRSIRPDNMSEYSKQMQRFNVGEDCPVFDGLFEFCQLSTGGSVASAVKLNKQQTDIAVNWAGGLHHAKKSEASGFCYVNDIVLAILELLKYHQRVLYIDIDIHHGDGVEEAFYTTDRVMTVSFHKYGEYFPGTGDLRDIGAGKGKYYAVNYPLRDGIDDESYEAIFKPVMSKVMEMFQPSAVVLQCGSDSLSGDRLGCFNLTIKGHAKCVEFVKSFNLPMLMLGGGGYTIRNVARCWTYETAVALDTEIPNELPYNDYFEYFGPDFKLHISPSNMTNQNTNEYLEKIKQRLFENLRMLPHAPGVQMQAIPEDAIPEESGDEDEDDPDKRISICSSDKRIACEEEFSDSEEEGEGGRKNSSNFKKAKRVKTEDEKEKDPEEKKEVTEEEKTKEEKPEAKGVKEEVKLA

Cc1cc(-c2nc3sc4c(c3c(=O)[nH]2)CCN(C)C4)cc(C)c1OCCCCCC(=O)NO
Activity [1]: Non-Toxic
inhibition [2]: Active
Activity [3]: Active
Activity [4]: Non-Toxic
pIC50 [5]: 6.78
inhibition [6]: inactive
Tmax [7]: 7.2 min
Activity [8]: 9.75%
pIC50 [9]: 7.34
pIC50 [10]: < 5.00
half-life [11]: 2.48 h
inhibition [12]: Active
